Measured values of several laboratories.
Compare with care: the assays were run in different laboratories.
Read-out: cell growth or viability

Compound | cell line | technique | concentration | time | measurement | result
N#C[C@@]1(c2ccc3c(N)ncnn23)O[C@H](COC(=O)C2CCC(F)CC2)[C@@H](O)[C@H]1O (some centres unmarked) | HEp-2 | CCK-8 |  | 5 days | CC50 | 53.3 µM
[N-]=[N+]=N[C@]1(CO)O[C@@H](n2ccc(N)nc2=O)[C@@H](F)[C@@H]1O | Calu-3 | ATP luminescence |  | 72 h | CC50 | > 50 µM
CC(C)(C)c1cc([N+](=O)[O-])cc(C=O)c1O | TZM-bl | resazurin |  |  | CC50 | > 12.5 µM
Nc1ccn([C@@H]2O[C@H](CO)[C@@H](O)C2(F)F)c(=O)n1 | MCF7 | MTT | 2.5 µg/mL | 24 h | viability | 51.3%
O=C1CCC(N2C(=O)c3cccc(NCc4cn(Cc5ccc(-c6nc7cc(-c8ccccc8)ccn7c6Nc6ccc(C(=O)O)cc6)cc5)nn4)c3C2=O)C(=O)N1 (centres unmarked) | MCF7 |  |  | 72 h | CC50 | 105 µM
NC(=O)c1ncn([C@@H]2O[C@H](CO)[C@@H](O)[C@H]2O)n1 | HEp-2 | CCK-8 |  | 5 days | CC50 | 176 µM
CN(Cc1cn(Cc2ccc(-c3nc4cc(-c5ccccc5)ccn4c3Nc3ccc(C(=O)O)cc3)cc2)nn1)c1cccc2c1C(=O)N(C1CCC(=O)NC1=O)C2=O (centres unmarked) | MCF7 |  |  | 72 h | CC50 | 129 µM
COc1cccc(C=NNC(=S)NN)c1OC | TZM-bl | resazurin |  |  | CC50 | > 12.5 µM
CCCCCCCCC(=O)OC[C@H]1O[C@@](C#N)(c2ccc3c(N)ncnn23)[C@H](O)[C@@H]1O | HEp-2 | CCK-8 |  | 5 days | CC50 | 45.5 µM
CCOC(=O)c1cc(O)c(O)c(O)c1 | MDBK | MTT |  | 72 h | CC50 | > 256 µg/mL
CC(=O)OC[C@H]1O[C@@H]([S-])[C@H](OC(C)=O)[C@@H](OC(C)=O)[C@@H]1OC(C)=O.CCP(CC)CC.[Au+] | THP-1 | ATP luminescence |  | 72 h | CC50 | 2.83 µM
